{"source": "paper PMC4512239", "about": "(Clinical cancer research : an official journal of the …, 2015)", "format_in_all_cases": "in vivo, human", "key": {"[1]": {"system": "p-AKT (S473) in PRP", "assay": "p-AKT in platelet-rich plasma by Meso Scale Discovery immunoassay"}, "[2]": {"assay": "clinical plasma pharmacokinetics", "settings": "for AUC / Cmax / half-life: human, plasma"}, "[3]": {"system": "p-S6", "assay": "p-S6 immunohistochemistry in pre- and post-treatment tumor biopsies", "settings": "50 mg BD, post-treatment vs pre-treatment, mean H score", "how_it_was_run": "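Paired tumor biopsies taken before treatment and on days 8-15 of continuous oral twice-daily dosing, in a subset of expansion-cohort patients with advanced solid tumors. Patients fasted (water allowed) 2 h before and 1 h after each dose. Markers were scored by immunohistochemistry on post-treatment versus pre-treatment samples.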"}}}
{"smiles": "CNC(=O)c1cccc(-c2ccc3c(N4CCOC[C@@H]4C)nc(N4CCOC[C@@H]4C)nc3n2)c1", "note": "[AZD2014]", "values": [{"measurement": "mean % change from baseline in p-AKT", "setting": "[1]; 50 mg, 24 hours (12 hours after the 2nd BD dose)", "value": "−2", "unit": "%"}, {"measurement": "mean % change from baseline in p-AKT", "setting": "[1]; single 50 mg dose, 6-8 hours", "value": "−37", "unit": "%"}, {"measurement": "mean % change from baseline in p-AKT", "setting": "[1]; single 50 mg dose, 2 hours", "value": "−62", "unit": "%"}, {"measurement": "free weekly AUC, average", "setting": "[2]; 50mg BD solution, converted from total exposure with MW and 5.47% free", "value": 11.05, "unit": "µM·h"}, {"measurement": "Cmin SS, Gmean", "setting": "[2]; 50 mg BD, n=27", "value": 169.5, "unit": "ng/mL"}, {"measurement": "Cmin SS, range", "setting": "[2]; 50 mg BD, n=27", "value": "0 to 2120", "unit": "ng/mL"}, {"measurement": "dose proportionality of Geomean exposure (AUC and Cmax)", "setting": "[2]; 25 to 100 mg", "value": "increased greater than proportionally with increasing dose"}, {"measurement": "AUC", "setting": "[2]; oral, 25 mg, AUC, Gmean, Single dose, N=6", "value": 1640, "unit": "ng·h/mL"}, {"measurement": "AUC", "setting": "[2]; oral, 25 mg, AUC, Range, Single dose, N=6", "value": "883 to 2730", "unit": "ng·h/mL"}, {"measurement": "AUC", "setting": "[2]; oral, 25 mg, AUCss, Gmean, Steady state, 25 mg BD, N=6", "value": 2980, "unit": "ng·h/mL"}, {"measurement": "AUC", "setting": "[2]; oral, 25 mg, AUCss, Range, Steady state, 25 mg BD, N=6", "value": "1000 to 6560", "unit": "ng·h/mL"}, {"measurement": "Cmax", "setting": "[2]; oral, 25 mg, Cmax ss, Gmean, Steady state, 25 mg BD, N=6", "value": 747, "unit": "ng/mL"}, {"measurement": "Cmax", "setting": "[2]; oral, 25 mg, Cmax ss, Range, Steady state, 25 mg BD, N=6", "value": "227 to 1450", "unit": "ng/mL"}, {"measurement": "Cmax", "setting": "[2]; oral, 25 mg, Cmax, Gmean, Single dose, N=6", "value": 435, "unit": "ng/mL"}, {"measurement": "Cmax", "setting": "[2]; oral, 25 mg, Cmax, Range, Single dose, N=6", "value": "221 to 681", "unit": "ng/mL"}, {"measurement": "half-life", "setting": "[2]; oral, 25 mg, t½, Mean, Single dose, N=6", "value": 2.96, "unit": "h"}, {"measurement": "half-life", "setting": "[2]; oral, 25 mg, t½, Range, Single dose, N=6", "value": "0.88 to 6.71", "unit": "h"}, {"measurement": "half-life", "setting": "[2]; oral, 25 mg, t½, ss, Mean, Steady state, 25 mg BD, N=6", "value": 2.89, "unit": "h"}, {"measurement": "half-life", "setting": "[2]; oral, 25 mg, t½, ss, Range, Steady state, 25 mg BD, N=6", "value": "1.34 to 4.06", "unit": "h"}, {"measurement": "AUC", "setting": "[2]; oral, 50 mg, AUC, Gmean, Single dose, N=27", "value": 4020, "unit": "ng·h/mL"}, {"measurement": "AUC", "setting": "[2]; oral, 50 mg, AUC, Range, Single dose, N=27", "value": "453 to 12600", "unit": "ng·h/mL"}, {"measurement": "AUC", "setting": "[2]; oral, 50 mg, AUCss, Gmean, Steady state, 50 mg BD, N=37", "value": 6690, "unit": "ng·h/mL"}, {"measurement": "AUC", "setting": "[2]; oral, 50 mg, AUCss, Range, Steady state, 50 mg BD, N=37", "value": "1280 to 47800", "unit": "ng·h/mL"}, {"measurement": "Cmax", "setting": "[2]; oral, 50 mg, Cmax ss, Gmean, Steady state, 50 mg BD, N=37", "value": 1660, "unit": "ng/mL"}, {"measurement": "Cmax", "setting": "[2]; oral, 50 mg, Cmax ss, Range, Steady state, 50 mg BD, N=37", "value": "657 to 6410", "unit": "ng/mL"}, {"measurement": "Cmax", "setting": "[2]; oral, 50 mg, Cmax, Gmean, Single dose, N=27", "value": 1150, "unit": "ng/mL"}, {"measurement": "Cmax", "setting": "[2]; oral, 50 mg, Cmax, Range, Single dose, N=27", "value": "234 to 2840", "unit": "ng/mL"}, {"measurement": "half-life", "setting": "[2]; oral, 50 mg, t½, Mean, Single dose, N=27", "value": 2.48, "unit": "h"}, {"measurement": "half-life", "setting": "[2]; oral, 50 mg, t½, Range, Single dose, N=27", "value": "0.9 to 8.04", "unit": "h"}, {"measurement": "half-life", "setting": "[2]; oral, 50 mg, t½, ss, Mean, Steady state, 50 mg BD, N=37", "value": 3.01, "unit": "h"}, {"measurement": "half-life", "setting": "[2]; oral, 50 mg, t½, ss, Range, Steady state, 50 mg BD, N=37", "value": "1.18 to 4.8", "unit": "h"}, {"measurement": "AUC", "setting": "[2]; oral, 70 mg, AUC, Gmean, Single dose, N=5", "value": 8970, "unit": "ng·h/mL"}, {"measurement": "AUC", "setting": "[2]; oral, 70 mg, AUC, Range, Single dose, N=5", "value": "6010 to 14200", "unit": "ng·h/mL"}, {"measurement": "AUC", "setting": "[2]; oral, 70 mg, AUCss, Range, Steady state, 70 mg BD, N=2", "value": "7500 to 22500", "unit": "ng·h/mL"}, {"measurement": "Cmax", "setting": "[2]; oral, 70 mg, Cmax ss, Range, Steady state, 70 mg BD, N=2", "value": "1500 to 3870", "unit": "ng/mL"}, {"measurement": "Cmax", "setting": "[2]; oral, 70 mg, Cmax, Gmean, Single dose, N=5", "value": 2380, "unit": "ng/mL"}, {"measurement": "Cmax", "setting": "[2]; oral, 70 mg, Cmax, Range, Single dose, N=5", "value": "1440 to 3690", "unit": "ng/mL"}, {"measurement": "half-life", "setting": "[2]; oral, 70 mg, t½, Mean, Single dose, N=5", "value": 3.11, "unit": "h"}, {"measurement": "half-life", "setting": "[2]; oral, 70 mg, t½, Range, Single dose, N=5", "value": "1.35 to 5.98", "unit": "h"}, {"measurement": "half-life", "setting": "[2]; oral, 70 mg, t½, ss, Range, Steady state, 70 mg BD, N=2", "value": "3.63 to 4.23", "unit": "h"}, {"measurement": "AUC", "setting": "[2]; oral, 100 mg, AUC, Gmean, Single dose, N=4", "value": 9670, "unit": "ng·h/mL"}, {"measurement": "AUC", "setting": "[2]; oral, 100 mg, AUC, Range, Single dose, N=4", "value": "4770 to 16100", "unit": "ng·h/mL"}, {"measurement": "Cmax", "setting": "[2]; oral, 100 mg, Cmax, Gmean, Single dose, N=4", "value": 2790, "unit": "ng/mL"}, {"measurement": "Cmax", "setting": "[2]; oral, 100 mg, Cmax, Range, Single dose, N=4", "value": "1410 to 5050", "unit": "ng/mL"}, {"measurement": "half-life", "setting": "[2]; oral, 100 mg, t½, Mean, Single dose, N=4", "value": 3.23, "unit": "h"}, {"measurement": "half-life", "setting": "[2]; oral, 100 mg, t½, Range, Single dose, N=4", "value": "0.82 to 6.49", "unit": "h"}, {"measurement": "half-life", "setting": "[2]; po, terminal elimination half-life, patients", "value": "~3", "unit": "h"}, {"measurement": "evaluable paired biopsy samples with a reduction of p-S6 levels", "setting": "[3]", "value": "8/8"}]}
